This is an account of results in ChEMBL document CHEMBL3232756, “Synthesis and biological evaluation of N-dehydrodipeptidyl-N,N'-dicyclohexylurea analogs” (Eur J Med Chem, 2014).

The structures appear in SMILES notation. In brackets after ≈: the same amount, converted by molar mass.

Data set [1] is described as follows: Cytotoxicity against brine shrimps larvae assessed as mortality after 24 hrs. The following applies: artemia, in vivo; read-out: ED50. The data set is classed as organism-based. In outline: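 Shrimp eggs were hatched in filtered artificial sea water (38 g sea salt/L) in a divided tank. Larvae were exposed in vials at several concentrations under a lamp, and survivors were counted 24 h later. ED50 and 95% confidence intervals were derived from % larvae surviving by Finney probit analysis.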

Data set [2] concerns Aspergillus niger. The data set can be described thus: Antimicrobial activity against Aspergillus niger MTCC 292 at 500 ug/ml after 24 hrs by cup plate method. Type of data set: functional. The conditions noted are these: MTCC 292, 24 h, read-out: DIZ.
For data set [3], the system named is Candida albicans. The data set can be described thus: Antimicrobial activity against Candida albicans MTCC 227 at 500 ug/ml after 24 hrs by cup plate method. The following applies: MTCC 227, 24 h, read-out: DIZ. Type of data set: functional.
For data set [4], the system named is Mus musculus. Briefly: Acute toxicity in Swiss albino mouse assessed as mortality up to 1500 mg/kg, po. Type of data set: organism-based. On the set-up: dose 1500 mg/kg, route oral. The conditions noted are these: in vivo. In outline: (§1)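 Swiss albino mice (6–8 weeks, 25–30 g) were dosed orally at 500, 1000 or 1500 mg/kg, following OECD guidelines. Body weight, food and water intake, behavioural patterns and mortality were recorded and compared with a control group.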

The test system of data set [5] is Mus musculus. The data set can be described thus: Acute toxicity in Swiss albino mouse assessed as gross behavioral changes up to 1500 mg/kg, po. Type of data set: organism-based. On the set-up: dose 1500 mg/kg, route oral. The following applies: in vivo. In outline: as §1
In a further data set the test system is Rattus norvegicus. Briefly: Antiinflammatory activity in Wister rat assessed as inhibition of carrageenan-induced paw edema at 100 mg/kg, po administered 1 hr before carrageenan challenge measured after 3 hrs by plethysmograph analysis. Type of data set: functional. The method, boiled down: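 Rats of either sex, 150–220 g, food withheld 4 h. Compound or diclofenac sodium 100 mg/kg p.o., or 0.5% sodium CMC at 10 ml/kg as vehicle control, given 1 h before 0.05 ml of 1% carrageenan subplantar into the right hind paw. Paw volume read by water-displacement plethysmograph at 0, 30, 60, 120 and 180 min. % edema inhibition = 100(1−Vt/Vc); n=5, control n=6; ANOVA/Dunnett.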
(In general: Carrageenan injected into the paw causes an acute inflammation.)

The test system of data set [6] is Mus musculus. The data set can be described thus: Analgesic activity in Swiss albino mouse assessed as inhibition of acetic acid-induced writhing response at 100 mg/kg, po administered 1 hr before acetic acid challenge after 5 mins. The data set is classed as functional. For orientation: Writhing tests count abdominal constrictions after an irritant is injected.

Another data set concerns Bacillus subtilis. The data set can be described thus: Antimicrobial activity against Bacillus subtilis MTCC 441 at 0.02 ml of 1 mg/ml after 24 hrs by cup plate method. The conditions noted are these: MTCC 441, 24 h, read-out: DIZ. The data set is classed as functional. In outline:
(§2)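 Cup-plate diffusion on Mueller-Hinton/nutrient agar swab-streaked with suspension, 6 mm cups bored. Each compound at 1 mg/ml in DMSO, 0.02 ml per cup; DMSO as solvent control. Amoxicillin for bacteria and fluconazole for fungi at 200 and 500 respectively as references. Incubation 37 °C for 24 h. Inhibition zone diameter in mm, triplicate, mean ± SD.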

The subject of another data set is Staphylococcus aureus. Briefly: Antimicrobial activity against Staphylococcus aureus MTCC 96 at 0.02 ml of 1 mg/ml after 24 hrs by cup plate method. Type of data set: functional. The conditions noted are these: MTCC 96, 24 h, read-out: DIZ. The method, boiled down:
as §2

Another data set deals with Pseudomonas aeruginosa. The data set can be described thus: Antimicrobial activity against Pseudomonas aeruginosa MTCC 1688 at 0.02 ml of 1 mg/ml after 24 hrs by cup plate method. Type of data set: functional. The following applies: MTCC 1688, 24 h, read-out: DIZ. In outline: as §2
For another data set, the system named is Escherichia coli. The data set can be described thus: Antimicrobial activity against Escherichia coli ESS 2231 at 0.02 ml of 1 mg/ml after 24 hrs by cup plate method. The data set is classed as functional. The following applies: ESS 2231, 24 h, read-out: DIZ. The method, boiled down: as §2
In data set [7] the test system is Aspergillus niger. The data set can be described thus: Antimicrobial activity against Aspergillus niger MTCC 292 at 0.02 ml of 1 mg/ml after 24 hrs by cup plate method. The following applies: MTCC 292, 24 h, read-out: DIZ. The data set is classed as functional. In outline: as §2
The test system of data set [8] is Candida albicans. Briefly: Antimicrobial activity against Candida albicans MTCC 227 at 0.02 ml of 1 mg/ml after 24 hrs by cup plate method. Type of data set: functional. The following applies: MTCC 227, 24 h, read-out: DIZ. The method, boiled down:
as §2

The subject of data set [9] is Radical scavenging activity. Briefly: Antioxidant activity assessed as DPPH radical scavenging activity after 20 to 30 mins. The data set is classed as functional. The method, boiled down: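 Test solution (2 ml at 25, 50, 75, 100, 125) mixed with 2 ml ethanolic DPPH, held in the dark at ambient temperature 20–30 min, then A517 read against an ethanol blank. Tocopherol used as standard. % scavenging = (Acontrol−Atest)/Acontrol×100, run in triplicate. IC50 read graphically from the % scavenging versus concentration plot.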
(DPPH is a stable violet radical that fades when it is reduced.)

Data set [10] can be described thus: Antioxidant activity assessed as hydroxyl radical scavenging activity after 15 mins. Type of data set: functional. The method, boiled down:
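Deoxyribose degradation mix: 2-deoxy-2-ribose 2.8 mM, KH2PO4–KOH 20 mM pH 7.4, FeCl3, EDTA, H2O2 1.0 mM, ascorbic acid, plus compound in methanol. Incubated 1 h at 37 °C. A 0.5 ml aliquot taken with 1 ml 2.8% TCA and 1 ml 1% TBA, heated 90 °C for 15 min, cooled, A532 read. % inhibition against blank.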

The next data set relates to Brain. Briefly: Antioxidant activity against lipid peroxidation in Wister rat brain homogenates assessed as thiobarbituric acid reactive substance formation after 30 mins by spectrophotometer analysis. The data set is classed as functional, tissue-based. The conditions noted are these: 0.5 h. The method, boiled down:
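Whole brain minus cerebellum from overnight-fasted rats of either sex, 200–220 g. Homogenized 10% w/v in 0.15 M KCl and spun at 800 rpm for 10 min. Reaction incubated 37 °C for 30 min, then TBA:TCA (1:1) and BHT added, heated 80 °C for 20 min, cooled, centrifuged, A532 read.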

Data set [11] is described as follows: Antioxidant activity assessed as trolox equivalents of cupric reducing antioxidant capacity after 30 mins. The data set is classed as functional. In outline: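 Mix of 1 ml CuCl2 (10 mM), 1 ml ethanolic neocuproine (7.5 mM), 1 ml ammonium acetate buffer (pH 7.0, 1 M), 1 ml compound or standard solution and 0.1 ml water, total 4.1 ml. A450 read after 30 min against reagent blank. TEAC = ε test/ε Trolox.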

Turning to `COc1cc([C@@H]2c3cc4c(cc3[C@H](O)[C@H]3COC(=O)[C@H]23)OCO4)cc(OC)c1OC` [PODOFILOX], the LC50 at 24 h in data set [1] was 3.77 µg/mL (≈ 9.1 µM).

Turning to `OC(Cn1cncn1)(Cn1cncn1)c1ccc(F)cc1F` [FLUCONAZOLE], the zone of inhibition at 500 µg/mL with Aspergillus niger [2] was 24 mm; in the data set with Candida albicans [3], 23.2 mm.

One may read the inhibition in vivo as the share of the control response that was lost under treatment. What is called IC50 is the concentration needed to halve the response being measured. Turning to `O=C(NC(CS)C(=O)N(C(=O)NC1CCCCC1)C1CCCCC1)/C(=C\c1ccc(Cl)cc1)NC(=O)c1ccccc1` (stereo not drawn), the Activity result in the data set with Mus musculus [4] and with Mus musculus [5] was “Non-toxic” throughout. Moreover, the inhibition in vivo at 100 mg/kg in the data set on Rattus norvegicus came to 22.8%; in the data set on Mus musculus [6] it was 40.8%. In addition, the zone of inhibition at 1000 µg/mL came to 18.4 mm with Bacillus subtilis; 16.5 mm in the data set with Staphylococcus aureus; 17.4 mm with Pseudomonas aeruginosa; 18.3 mm in the data set on Escherichia coli; 21.2 mm with Aspergillus niger [7]; 13.5 mm with Candida albicans [8]. Also, in data set [1], the LC50 at 24 h is 10 µg/mL (≈ 16.4 µM). Besides, the figures for the concentration for half-maximal inhibition (IC50) (in data set [9]; in [10]; in the data set with Brain) were 57.1 µM, 66.3 µM and 60.7 µM, respectively. In [11], the TEAC (Trolox equivalents) worked out at 2.65.

As to `O=C(NC(CS)C(=O)N(C(=O)NC1CCCCC1)C1CCCCC1)/C(=C\c1ccccc1)NC(=O)c1ccccc1` (stereo not drawn), the Activity result in the data set with Mus musculus [4] and in the data set on Mus musculus [5] was “Non-toxic” throughout. In addition, the inhibition in vivo at 100 mg/kg in the data set with Rattus norvegicus was 43.4%; in the data set with Mus musculus [6] it was 56.8%. In addition, the zone of inhibition at 1000 µg/mL in the data set with Bacillus subtilis is 23.2 mm; with Staphylococcus aureus, 24.4 mm; in the data set with Pseudomonas aeruginosa, 20.6 mm; in the data set with Escherichia coli, 25.8 mm; with Aspergillus niger [7] it was 18.3 mm; in the data set with Candida albicans [8], 17.4 mm. Further, the LC50 at 24 h in data set [1] was 3.53 µg/mL (≈ 6.12 µM). In addition, the values for the IC50 (in data set [9]; in data set [10]; with Brain) were 44.4 µM, 64.4 µM and 59.5 µM, respectively. The TEAC (Trolox equivalents) in [11] was determined as 3.84.
